The RNAGym collection of RNA variant scans (doi:10.1002/anie.201605470)

B1: Osa-1-4 twister ribozyme (parent)
chain: CCGCCUAACACUGCCAAUGCCGGUCCCAAGCCCGGAUAAAAGUGGAGGGGGCGG

Variants of: B1
Assay: self-cleavage, relative activity (ratio to wild type); higher = more cleavage; co-transcriptional
Method in brief: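 A DNA template encoding a 54-nucleotide twister ribozyme from Oryza sativa was made so that each of the 48 positions downstream of the cleavage site carried 97 % wild-type base and 1 % of each other base. Transcription in vitro ran for 2 h at 37 °C, during which the ribozyme could cleave itself. Reverse transcription used a template-switching oligonucleotide, and the products were PCR-amplified and deep-sequenced. Each read was scored as cleaved or uncleaved by whether upstream sequence was present, and relative activity is the fraction cleaved normalised to wild type.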
Work on G19A G35C yielded a self-cleavage of 0.68. In the case of G19A G35U, the self-cleavage is reported as 0.2. In the case of G19A G35A, the self-cleavage is reported as 0.83. G19U U37A showed a self-cleavage of 0.15. Work on G19U U37C yielded a self-cleavage of 0.84. With G19U U37G the self-cleavage was 0.53. For G19A G22A, the self-cleavage was 0.35. Variant G19A G22C has a self-cleavage of 0.05. Work on G19A G22U yielded a self-cleavage of 0.12. Work on G19U U43C yielded a self-cleavage of 0.07. With G19U U43A the self-cleavage was 0.11. In the case of G19U U43G, the self-cleavage is reported as 0.09. With A17U G30A the self-cleavage was 0.05. For A17U G30C, the self-cleavage was 0.06. A17U G30U showed a self-cleavage of 0.04. With G19C U43G the self-cleavage was 0.07. Work on G19C U43A yielded a self-cleavage of 0.07. Variant G19C U43C has a self-cleavage of 0.05. G19A G30U gave a self-cleavage of 0.06. G19A G30C gave a self-cleavage of 0.07. Work on G19A G30A yielded a self-cleavage of 0.05. For G19U G53U, the self-cleavage was 0.09. In the case of G19U G53C, the self-cleavage is reported as 0.06. Variant G19U G53A has a self-cleavage of 0.1. For C20A, the self-cleavage was 0.86. G19U G22A gave a self-cleavage of 0.32. G19U G22U showed a self-cleavage of 0.12. In the case of G19U G22C, the self-cleavage is reported as 0.05. G19A gave a self-cleavage of 0.99. G19U gave a self-cleavage of 0.57. Work on G19C yielded a self-cleavage of 0.27. C20A G35C showed a self-cleavage of 0.9. Work on C20A G35A yielded a self-cleavage of 0.88. With C20A G35U the self-cleavage was 0.94. Variant G19A G44U has a self-cleavage of 0.4. G19A G44A showed a self-cleavage of 0.23. With G19A G44C the self-cleavage was 0.72. C20A G13C gave a self-cleavage of 0.01. C20A G13A gave a self-cleavage of 0.13. C20A G13U gave a self-cleavage of 0.02. G19A U18C showed a self-cleavage of 0.93. With G19A U18G the self-cleavage was 1.01. G19A U18A gave a self-cleavage of 0.84. For G19C U37C, the self-cleavage was 0.64. For G19C U37A, the self-cleavage was 0.46. In the case of G19C U37G, the self-cleavage is reported as 0.24. In the case of G19C G50A, the self-cleavage is reported as 0.24. G19C G50C gave a self-cleavage of 0.06. Variant G19C G50U has a self-cleavage of 0.07. In the case of A17U G13U, the self-cleavage is reported as 0.03. In the case of A17U G13A, the self-cleavage is reported as 0.14. In the case of A17U G13C, the self-cleavage is reported as 0.03. In the case of C20A G19U, the self-cleavage is reported as 0.78. With C20A G19C the self-cleavage was 0.31. C20A G19A showed a self-cleavage of 0.86. With G19U G47C the self-cleavage was 0.04. In the case of G19U G47U, the self-cleavage is reported as 0.04. Variant G19U G47A has a self-cleavage of 0.04. With A17U C33U the self-cleavage was 0.85. For G19A U12A, the self-cleavage was 0.12. Variant G19A U12C has a self-cleavage of 0.09. G19A U12G showed a self-cleavage of 0.13. In the case of U18G U43G, the self-cleavage is reported as 0.77. Variant U18G U43A has a self-cleavage of 0.76. With U18G U43C the self-cleavage was 0.67. Work on U18A U43G yielded a self-cleavage of 0.58. Work on U18A U43C yielded a self-cleavage of 0.36. Variant U18A U43A has a self-cleavage of 0.83. Work on G19U G51C yielded a self-cleavage of 0.07. For G19U G51U, the self-cleavage was 0.08. In the case of G19U G51A, the self-cleavage is reported as 0.15. In the case of G19U G30C, the self-cleavage is reported as 0.05. G19U G30A showed a self-cleavage of 0.05. Variant G19U G30U has a self-cleavage of 0.04. In the case of G19A G45C, the self-cleavage is reported as 0.06. G19A G45U showed a self-cleavage of 0.06. G19A G45A gave a self-cleavage of 0.07. For C20A C27A, the self-cleavage was 0.34. C20A C27G gave a self-cleavage of 0.09. Work on C20A C27U yielded a self-cleavage of 0.31. For G19U G35C, the self-cleavage was 0.6. With G19U G35A the self-cleavage was 0.21. Work on G19U G35U yielded a self-cleavage of 0.76.
